# Assay results from different studies.
# Each line is one published result; the experiments were not run side by side.
# rep main protease: Replicase polyprotein 1ab, main protease (rep, Porcine epidemic diarrhea virus, UniProt P0C6Y4)
# SLC6A4: Sodium-dependent serotonin transporter (SLC6A4, Homo sapiens, UniProt P31645)
# rep papain-like protease: Replicase polyprotein 1ab, papain-like protease (rep, Porcine epidemic diarrhea virus, UniProt P0C6Y4)
Compound,target,assay,system,conditions,quantity,value
O=C(NCc1cc(O)c(O)c(Br)c1)c1ccc2ccccc2n1,rep main protease,"enzyme activity, inhibitor, FRET",,10 µM,inhibition,62.4%
CCOC(=O)[C@@]12C[C@@H]1[C@@H](n1cnc3c(NCCCCCc4ccccc4)nc(C#Cc4ccccc4)nc31)[C@H](O)[C@@H]2O,SLC6A4,"ligand displacement, radioligand",,"10 µM, cell membranes",inhibition,27%
COc1ccc(CNC(=O)c2ccc(Br)cc2)cc1OC,rep main protease,"enzyme activity, inhibitor, FRET",,10 µM,inhibition,60.4%
C1=C/COCc2cc(ccc2OCCN2CCCC2)Nc2nccc(n2)-c2cccc(c2)COC/1,"Serine/threonine-protein kinase Nek2 (NEK2, Homo sapiens, UniProt P51955)",binding,,0.1 µM,remaining binding,75%
O=C(NCc1cc(O)c(O)c(Br)c1)c1ccncc1Cl,rep papain-like protease,"enzyme activity, inhibitor, FRET",,10 µM,inhibition,44.4%
CCCCC(=O)Nc1ccc(-c2ccc3ncn(CCC)c(=O)c3c2)cn1,"Rhodopsin kinase GRK7 (GRK7, Homo sapiens, UniProt Q8WTQ7)","binding, competition with immobilised ligand",,0.5 µM,remaining binding,93%
COc1cc(CNC(=O)CC(c2ccc(Cl)cc2)C(C)C)cc(Br)c1OC (stereo not drawn),rep main protease,"enzyme activity, inhibitor, FRET",,10 µM,inhibition,33%
Cc1cc(O)c(-c2ccc([C@@H](C)CN(C)C)cc2)c2c1[nH]c(=O)c1sccc12,"Calcium/calmodulin-dependent protein kinase type 1D (CAMK1D, Homo sapiens, UniProt Q8IU85)","cell-free assay, inhibitor",,"0.1 µM, lysate",inhibition,-8.71%
CNC(=O)[C@@]12C[C@@H]1[C@@H](n1cnc3c(Nc4ccccc4)nc(C#Cc4ccc(Cl)s4)nc31)[C@H](O)[C@@H]2O,SLC6A4,"ligand displacement, radioligand",,10 µM,inhibition,11%
CCCCC[C@H](O)/C=C/[C@H]1[C@H](O)CC(=O)[C@@H]1C/C=C\CCCC(=O)O,"Prostaglandin E2 receptor EP1 subtype (PTGER1, Homo sapiens, UniProt P34995)","inositol phosphate, agonist, TR-FRET",AD293,1 h,Emax,99.9%
N#CC[C@@]12C[C@@H]1[C@@H](n1cnc3c(NC4CC4)nc(C#Cc4ccc(Cl)s4)nc31)[C@H](O)[C@@H]2O,SLC6A4,"ligand displacement, radioligand",,10 µM,inhibition,15%
O=C(NCc1cc(O)c(O)c(Br)c1)c1cccc(C(F)(F)F)c1,rep papain-like protease,"enzyme activity, inhibitor, FRET",,10 µM,inhibition,102%
CCOC(=O)[C@@]12C[C@@H]1[C@@H](n1cnc3c(NCc4cccc(Cl)c4)nc(C#Cc4ccc(Cl)s4)nc31)[C@H](O)[C@@H]2O,SLC6A4,"ligand displacement, radioligand",,10 µM,inhibition,13%
COc1cc(CNC(=O)c2ccco2)cc(Br)c1OC,rep main protease,"enzyme activity, inhibitor, FRET",,10 µM,inhibition,64.9%
CCOC(=O)[C@@]12C[C@@H]1[C@@H](n1cnc3c(NCCCCCCc4ccccc4)nc(I)nc31)[C@H](O)[C@@H]2O,SLC6A4,"ligand displacement, radioligand",,10 µM,inhibition,68%
CCN1/C(=C/C(C)=O)Sc2ccc(F)cc21,SLC6A4,"ligand displacement, radioligand",,10 µM,inhibition,2.03%
COc1cc(-c2cc(C(C)=O)n3ccccc23)c(OC)cc1Cn1ccnc1,"Bromodomain adjacent to zinc finger domain protein 2B, bromodomain (BAZ2B, Homo sapiens, UniProt Q9UIF8)","thermal stability, DSF",,,ΔTm,2.1 °C
CCOC(=O)[C@@]12C[C@@H]1[C@@H](n1cnc3c(NCCCCCc4ccccc4)nc(I)nc31)[C@H](O)[C@@H]2O,SLC6A4,"ligand displacement, radioligand",,10 µM,inhibition,48%
